From ChEMBL document CHEMBL1126042, “Reversible inhibitors of the gastric (H+/K+)-ATPase. 2. 1-Arylpyrrolo[3,2-c]quinolines: effect of the 4-substituent” (J Med Chem, 1992)

Columns and labels:
[1] = target: T1, Potassium-transporting ATPase (Rattus norvegicus) (UniProt P09626+P18598); assay: The compound was evaluated for the inhibition of gastric H+/K+ ATPase at 100 uM; assay type: tissue-based; settings: Stomach
[2] = target: T1, Potassium-transporting ATPase (Rattus norvegicus); assay: The compound was evaluated for the inhibition of gastric H+/K+ ATPase at 10 uM; assay type: tissue-based; settings: Stomach
[3] = target: T1, Potassium-transporting ATPase (Rattus norvegicus); assay: The compound was evaluated for the inhibition of gastric (H(+)/K(+))-ATPase at 100 uM; assay type: protein-complex assay; settings: Stomach
Rattus norvegicus [4] = assay: The compound was evaluated for the percentage inhibition of rat gastric secretion at a dose of 10 umol/kg on intravenous administration; d = Compound was too insoluble for intravenous administration; assay type: functional, organism-based; settings: Stomach
[5] = target: T1, Potassium-transporting ATPase (Rattus norvegicus); assay: The compound was evaluated for the inhibition of gastric (H(+)/K(+))-ATPase at 30 uM; settings: Stomach
[6] = target: T2, Potassium-transporting ATPase (Rattus norvegicus, UniProt P09626); assay: Inhibition of rat isolated gastric (H(+)/K(+))-ATPase.; assay type: tissue-based, Stomach
How it was run: (§1)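 (H+/K+)-ATPase activity measured in lyophilized gastric vesicles; compounds dissolved in DMSO, then diluted into pH 7.0 buffer. IC50 given as mean ± range (n = 2) or as a single observed value (n = 1).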

Rattus norvegicus [7] = assay: Percentage inhibition of rat gastric secretion following 10 uM/Kg i.v.
Rattus norvegicus [8] = assay: The compound was evaluated for the gastric antisecretory activity in the lumen-perfused rat on intravenous administration; assay type: functional; settings: Stomach
Canis familiaris [9] = assay: The compound was evaluated for the gastric antisecretory activity in the Heidenhain pouch dog for a dose of 1 umol/kg on intravenous administration.; assay type: functional; settings: Canis lupus familiaris, Stomach
How it was run: (§2)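 Conscious Heidenhain pouch dogs dosed intravenously; inhibition of gastric acid secretion measured.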

[10] = target: T2, Potassium-transporting ATPase; assay: The compound was evaluated for the inhibition of gastric H+/K+ ATPase; assay type: tissue-based, Stomach; how it was run: as §1
Rattus norvegicus [11] = assay: The compound was evaluated for the percentage inhibition of rat gastric secretion at a dose of 10 umol/kg on intravenous administration; assay type: functional; settings: Stomach
[12] = target: Potassium-transporting ATPase (Rattus norvegicus, UniProt P09626+P18598); assay: The compound was evaluated for the inhibition of gastric (H(+)/K(+))-ATPase; Compound was insoluble; assay type: protein-complex assay, Stomach; how it was run: as §1
Canis familiaris [13] = assay: The compound was evaluated for the gastric antisecretory activity in the Heidenhain pouch dog for a dose of 1 umol/kg on intravenous administration; assay type: functional; settings: Canis lupus familiaris, Stomach; how it was run: as §2
Canis familiaris [14] = assay: The compound was evaluated for the gastric antisecretory activity in the Heidenhain pouch dog for a dose of 4 umol/kg on intravenous administration; assay type: functional; settings: Canis lupus familiaris, Stomach; how it was run: as §2

T2 sequence (P09626 whole entry): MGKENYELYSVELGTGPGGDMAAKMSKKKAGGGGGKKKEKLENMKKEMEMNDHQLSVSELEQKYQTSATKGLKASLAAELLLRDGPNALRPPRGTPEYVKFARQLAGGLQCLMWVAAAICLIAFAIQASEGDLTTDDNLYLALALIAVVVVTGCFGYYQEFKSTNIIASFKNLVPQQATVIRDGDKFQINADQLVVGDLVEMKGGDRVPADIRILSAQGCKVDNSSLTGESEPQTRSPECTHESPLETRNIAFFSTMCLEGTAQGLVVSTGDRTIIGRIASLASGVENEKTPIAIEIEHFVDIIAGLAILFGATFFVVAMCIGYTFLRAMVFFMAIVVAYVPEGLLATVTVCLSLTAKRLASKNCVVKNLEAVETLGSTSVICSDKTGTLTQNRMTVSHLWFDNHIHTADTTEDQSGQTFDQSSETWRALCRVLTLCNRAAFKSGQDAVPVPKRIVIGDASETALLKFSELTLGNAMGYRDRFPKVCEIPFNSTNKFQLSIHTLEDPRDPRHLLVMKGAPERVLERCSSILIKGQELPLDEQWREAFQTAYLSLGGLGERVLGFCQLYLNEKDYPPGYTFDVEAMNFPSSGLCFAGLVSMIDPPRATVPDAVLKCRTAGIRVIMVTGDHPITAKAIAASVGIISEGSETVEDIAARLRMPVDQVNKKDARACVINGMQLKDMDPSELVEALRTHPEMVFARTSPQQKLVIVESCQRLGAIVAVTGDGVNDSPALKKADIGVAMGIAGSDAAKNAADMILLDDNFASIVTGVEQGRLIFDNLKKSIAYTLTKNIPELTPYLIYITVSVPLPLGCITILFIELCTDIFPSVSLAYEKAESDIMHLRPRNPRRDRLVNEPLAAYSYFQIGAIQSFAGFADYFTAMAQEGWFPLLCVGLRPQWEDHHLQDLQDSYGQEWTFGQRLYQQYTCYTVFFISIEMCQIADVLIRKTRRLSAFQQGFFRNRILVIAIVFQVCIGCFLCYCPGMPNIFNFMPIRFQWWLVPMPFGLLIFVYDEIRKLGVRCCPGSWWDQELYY
T2 sequence (P18598 whole entry, further chain): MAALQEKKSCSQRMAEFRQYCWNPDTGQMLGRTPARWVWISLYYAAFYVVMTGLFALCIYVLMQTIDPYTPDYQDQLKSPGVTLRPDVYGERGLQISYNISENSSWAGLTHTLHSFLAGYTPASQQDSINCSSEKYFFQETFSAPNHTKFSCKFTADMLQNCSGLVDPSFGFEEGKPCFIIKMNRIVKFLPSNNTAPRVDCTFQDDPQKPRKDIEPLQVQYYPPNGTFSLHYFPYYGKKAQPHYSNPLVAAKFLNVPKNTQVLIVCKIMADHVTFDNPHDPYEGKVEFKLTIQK
Potassium-transporting ATPase (Rattus norvegicus, UniProt P09626+P18598), sequence (P09626 whole entry): as the sequence (P09626 whole entry) above
Potassium-transporting ATPase (Rattus norvegicus, UniProt P09626+P18598), sequence (P18598 whole entry): as the sequence (P18598 whole entry, further chain) above

Compound | IC50 [6] [nM] | Inhibition (Rattus norvegicus [7]) [%] | also measured
Cc1ccccc1-n1ccc2c(Cl)nc3c(C)cccc3c21 |  |  | inhibition [1]: 30%; inhibition [2]: 2%
Cc1ccccc1N1CCc2c1nc1c(C)cccc1c2Cl |  |  | inhibition [3]: 8%
COc1nc2c(C)cccc2c2c1CCN2c1ccccc1C |  |  | inhibition (Rattus norvegicus [4]): Too insoluble; inhibition [5]: 0%
COc1ccccc1N1CCc2c(N)nc3c(OC)cccc3c21 | 440 | 20 | 
COc1ccccc1N1CCc2cnc3c(OC)cccc3c21 | 1290 | 31 | 
COc1ccccc1N1CCc2c(O)nc3c(OC)cccc3c21 |  |  | inhibition (Rattus norvegicus [4]): Too insoluble
Cc1ccccc1-n1ccc2c(NCCCCO)nc3c(C)cccc3c21 | 220 | 47 | 
Cc1ccccc1N1CCc2c(NC(N)=O)nc3c(C)cccc3c21 | 1990 |  | inhibition (Rattus norvegicus [4]): Too insoluble
CCOC(=O)c1cc(Nc2ccccc2C)c2cccc(OC)c2n1 | 850 |  | ED50 (Rattus norvegicus [8]): 8.2 µmol/kg
Cc1ccccc1N1CCc2c(N)nc3c(C)cccc3c21 | 220 | 63 | inhibition in vivo at 1 µmol/kg (Canis familiaris [9]): 53%; ED50 (Rattus norvegicus [8]): 4.3 µmol/kg
CNc1nc2c(C)cccc2c2c1CCN2c1ccc(OC)cc1C | 280 | 67 | 
COc1cccc2c1nc(C)c1ccn(-c3ccccc3C)c12 | 640 | 48 | ED50 (Rattus norvegicus [8]): 7.08 µmol/kg
COc1ccccc1N1CCc2c(Cl)nc3c(OC)cccc3c21 |  |  | IC50 [10]: 10700 nM; inhibition in vivo at 10 µmol/kg (Rattus norvegicus [11]): 19%
CSc1nc2c(C)cccc2c2c1CCN2c1ccccc1C |  |  | inhibition (Rattus norvegicus [4]): Too insoluble; inhibition [5]: 0%
COc1cccc2c3c(c(C(=O)Nc4ccccc4C)nc12)CCN3c1ccccc1C |  |  | IC50 [12]: Insoluble
CNc1nc2c(OC)cccc2c2c1CCN2c1ccccc1C | 250 | 49 | 
Cc1ccccc1-n1ccc2c(NCCCO)nc3c(C)cccc3c21 | 410 | 30 | 
CNC(=O)Nc1nc2c(C)cccc2c2c1CCN2c1ccccc1C | 4970 |  | inhibition (Rattus norvegicus [4]): Too insoluble
COc1ccccc1N1CCc2c1c1cccc(OC)c1[nH]c2=O | 33400 |  | 
CNc1nc2c(C)cccc2c2c1CCN2c1ccccc1C | 180 | 72 | inhibition in vivo at 1 µmol/kg (Canis familiaris [13]): 67%; inhibition in vivo at 4 µmol/kg (Canis familiaris [14]): 95%; ED50 (Rattus norvegicus [8]): 2.8 µmol/kg
Cc1ccccc1N1CCc2cnc3c(C)cccc3c21 | 980 | 47 | ED50 (Rattus norvegicus [8]): 16.2 µmol/kg
Cc1ccccc1N1CCc2c1nc1c(C)cccc1c2Nc1ccccc1 | 1100 | 0 | 
Cc1ccccc1N1CCc2c(N(C)C)nc3c(C)cccc3c21 | 1030 | 56 | ED50 (Rattus norvegicus [8]): 7.2 µmol/kg
Cc1ccccc1-n1ccc2c(NCCO)nc3c(C)cccc3c21 | 170 | 48 | 
COc1cccc2c3c(c(NCCO)nc12)CCN3c1ccccc1C | 280 | 67 | 
Cc1ccccc1N1CCc2c(CO)nc3ccccc3c21 | 1230 | 33 | 
CNc1nc2c(C)cccc2c2c1ccn2-c1ccccc1C | 290 | 61 | 
Cc1ccccc1N1CCc2c(Cl)nc3c(C)cccc3c21 |  |  | inhibition [2]: 25%; inhibition in vivo at 10 µmol/kg (Rattus norvegicus [11]): 15%
